Only some compounds are listed: those with a hit (about 1.2% of all), similar ones and a draw of the others.
core dimer inh: inhibitors of HCV core protein dimerization, primary screen, biochemical, TR-FRET, high-throughput; inhibition, % at 5 µM; AID 1899, 2009; TR-FRET GST/Flag-core106 dimerization, 1536-well; 0.33% of 300,000 active;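 active = inhibition above the mean of all tested compounds plus 3 SD, set per screening campaign, cut at about 45% in these data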
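Assay system: GST-tagged and Flag-tagged HCV core protein residues 1-106 / Times: compound-protein-antibody incubation 4 h at 22.5 °C / Signal: time-resolved FRET, ex 340 nm, em 617 and 671 nm / Evaluation: % inhibition based on acceptor/donor emission ratio / Benchmarks: wells lacking GST-core106 and wells with excess unlabelled core106 / Repeats: singlicate, one well per compound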
HCV NS3 hel inh: inhibitors of HCV NS3 helicase, primary screen, biochemical, Cy5 molecular beacon fluorescence | Hepatitis C virus NS3 helicase | NS3 helicase DNA unwinding | inhibition, % at 10.9 µM | 0.56% of 290,000 active;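 active = inhibition above the mean of all tested compounds plus 3 SD, set per campaign, cut at about 35% in these data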;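 note: 0% = DMSO wells and 100% = thioflavine S control wells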
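Control set: DMSO versus 110 µM thioflavine S; Material: NS3 helicase fragment of HCV; Measured by: Cy5 fluorescence at 0 and 60 min, beacon hairpin quenching; Read-out basis: percent inhibition from t60/t0 fluorescence ratio; Times: reaction time 60 min, 25 °C; Repeats: single replicate; Compound dosing: single dose, 10.9 µM nominal final, DMSO 0.8% final.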
ZTA counter: ZTA (EBV) inhibition in EBNA-1 counter-screen | ZTA-DNA binding, fluorescence polarization | inhibition, % at 11 µM | P03206 | 0.15% of 320,000 active | AID 2234; in the data active = inhibition above about 33%
Target sequence (P03206 whole entry, looked up): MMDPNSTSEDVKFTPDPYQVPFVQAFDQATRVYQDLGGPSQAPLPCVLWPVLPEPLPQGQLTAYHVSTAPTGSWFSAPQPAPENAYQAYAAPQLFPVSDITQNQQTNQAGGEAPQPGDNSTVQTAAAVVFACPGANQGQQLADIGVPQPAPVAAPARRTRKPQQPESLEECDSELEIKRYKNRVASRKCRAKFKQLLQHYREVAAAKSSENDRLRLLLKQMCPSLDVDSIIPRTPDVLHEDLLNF
EBNA-1 inhibitor: EBNA-1 DNA-binding inhibitors, primary screen, biochemical, fluorescence polarization; inhibition, % at 14.8 µM; 0.34% of 300,000 active; AID 1950, 2009; in the data active = inhibition above about 28%
* hit, by the source's call; x = no result given.

SMILES	core dimer inh	HCV NS3 hel inh	ZTA counter	EBNA-1 inhibitor
Cc1cc(N2C(=O)C=CC2=O)c([N+](=O)[O-])cc1C	48*	20	-6	10
O=C(O)c1ccccc1C(=O)c1ccc(Cl)cc1	-3	-7	2	1
O=C(COC(=O)c1cc2c(s1)CCC2)Nc1ccc(F)cc1	50*	31	7	-11
Cc1oc(-c2ccc(F)cc2)cc1-c1nn2c(-c3ccoc3C)nnc2s1	91*	x	8	-4
C/C=C/C=C\C(=O)Nc1cccc(C2=NOC3(C2)C[C@H](C(N)=O)N(C(=O)/C=C/C)C3)c1 (stereo partly drawn)	48*	x	-7	8
Cc1cccc(-n2nnnc2SCC(=O)c2cc(C)n(CC3CCCO3)c2C)c1 (stereo not drawn)	4	3	5	6
O=S(=O)(c1ccc2nc(-c3ccco3)c(-c3ccco3)nc2c1)N1CCOCC1	59*	33	-8	-4
CCc1cccc(C)c1NC(=O)CSc1nc2ccc(N3C(=O)c4ccccc4C3=O)cc2s1	47*	-6	4	-12
COc1ccc(NC(=O)c2cc(-c3cc(C)c(C)cc3O)n[nH]2)c(OC)c1	7	10	6	8
Cc1c(C(=O)OCc2ccccc2)[nH]c2c1C(=O)CC(c1ccco1)C2 (stereo not drawn)	51*	14	17	14
O=C(Cn1cnc2sc(-c3ccccc3)cc2c1=O)NCc1ccco1	65*	13	0	5
CC1CCc2c(sc3ncnc(SC(C)C(=O)NCC4CCCO4)c23)C1 (stereo not drawn)	4	x	7	8
O=C(O)C1Nc2c(Cl)cc(Cl)c(Cl)c2C2C=CCC12 (stereo not drawn)	43	57*	-9	0
CC(/C=N/NC(=O)c1cc(-c2ccccc2)nc2ccccc12)=C\c1ccco1	51*	1	10	-1
COc1ccc(NC(=O)COC(=O)c2cc3c(s2)CCC3)cc1	x	x	-12	x
COc1ccc(/C=N/NC(=O)c2nc(Cl)c(Cl)c(N)c2Cl)cc1COc1ccccc1F	57*	-2	7	1
CC(C)CNC(=O)C1Nc2ccc(OC(F)(F)F)cc2C2C=CCC12 (stereo not drawn)	8	x	-11	-3
Oc1ccc(C=Nc2ccc3ncccc3c2)c(O)c1	63*	0	12	11
CCC(=O)OC1(C)C(=O)C=C2C=C(CCCC(=O)OC)OC=C2C1=O (stereo not drawn)	53*	x	3	5
O=C(CSc1nnc(-c2ccc(OC(F)F)cc2)o1)NCc1cccs1	7	9	78*	147*
COCCn1c(C)cc(C(=O)COC(=O)c2cccc(O)c2)c1C	3	-1	4	3
CCOC(=O)c1cc(-c2ccco2)nc2c1c(C)nn2-c1ccccc1	59*	31	-3	3
CCCNc1c(NC(=O)C2CCC(C)CC2)c(=O)oc2ccccc12 (stereo not drawn)	-1	-1	-16	-3
O=C(Cn1cnc2scc(-c3ccccc3)c2c1=O)NCc1ccco1	56*	16	5	-8
CCCCC[C@H]1CN(Cc2ccccc2)C(=O)[C@@H]1CC(=O)NCc1ccc(OC)cc1	2	-15	-15	17
SMILES	core dimer inh	HCV NS3 hel inh	ZTA counter	EBNA-1 inhibitor
COC(=O)c1ccc(NC(=O)Nc2ccc(OC)cc2)cc1	1	-12	-7	-9
Cc1cc(NC(=O)c2ccc(S(=O)(=O)N3CCOCC3)cc2)no1	-1	0	4	-11
COc1ccc(-n2c3c(cc(C(=O)NCC(=O)c4ccccc4)c2=O)C(=O)CC(C)(C)C3)cc1	-1	7	-2	-8
CC1CCCCN1C(=O)COC(=O)c1cc([N+](=O)[O-])ccc1N (stereo not drawn)	-4	x	-2	5
CCCCNc1c(NC(C)=O)c(=O)oc2ccccc12	-11	9	-5	-10
COc1cccc(OC)c1OCc1cc(C2C3CCCC=C3C(C#N)=C(N)C2(C#N)C#N)c(C)cc1C (stereo not drawn)	56*	34	14	10
CCOC(=O)C1=C(CSc2nc(-c3ccccc3)ccc2C#N)OC(N)=C(C#N)C1c1ccccc1 (stereo not drawn)	53*	16	0	-13

High-throughput results: PubChem BioAssay, The Scripps Research Institute Molecular Screening Center
